In ChEMBL document CHEMBL4765230, “Discovery of Orally Efficacious Phosphoinositide 3-Kinase δ Inhibitors with Improved Metabolic Stability” (J Med Chem, 2016):
pEC50, pIC50: −log10 of the molar value.

Assays:
[1] = molecular target: T1, Phosphatidylinositol 4,5-bisphosphate 3-kinase catalytic subunit delta isoform (Homo sapiens, UniProt O00329); assay: Inhibition of PI3K p110delta in human basophil assessed as reduction in anti-FCepsilonR1 mAb-stimulated basophil activation preincubated for 60 mins followed by anti-FCepsilonR1 mAb stimulation and measured after 25 mins by flow cytometry analysis
T1 sequence (O00329 whole entry): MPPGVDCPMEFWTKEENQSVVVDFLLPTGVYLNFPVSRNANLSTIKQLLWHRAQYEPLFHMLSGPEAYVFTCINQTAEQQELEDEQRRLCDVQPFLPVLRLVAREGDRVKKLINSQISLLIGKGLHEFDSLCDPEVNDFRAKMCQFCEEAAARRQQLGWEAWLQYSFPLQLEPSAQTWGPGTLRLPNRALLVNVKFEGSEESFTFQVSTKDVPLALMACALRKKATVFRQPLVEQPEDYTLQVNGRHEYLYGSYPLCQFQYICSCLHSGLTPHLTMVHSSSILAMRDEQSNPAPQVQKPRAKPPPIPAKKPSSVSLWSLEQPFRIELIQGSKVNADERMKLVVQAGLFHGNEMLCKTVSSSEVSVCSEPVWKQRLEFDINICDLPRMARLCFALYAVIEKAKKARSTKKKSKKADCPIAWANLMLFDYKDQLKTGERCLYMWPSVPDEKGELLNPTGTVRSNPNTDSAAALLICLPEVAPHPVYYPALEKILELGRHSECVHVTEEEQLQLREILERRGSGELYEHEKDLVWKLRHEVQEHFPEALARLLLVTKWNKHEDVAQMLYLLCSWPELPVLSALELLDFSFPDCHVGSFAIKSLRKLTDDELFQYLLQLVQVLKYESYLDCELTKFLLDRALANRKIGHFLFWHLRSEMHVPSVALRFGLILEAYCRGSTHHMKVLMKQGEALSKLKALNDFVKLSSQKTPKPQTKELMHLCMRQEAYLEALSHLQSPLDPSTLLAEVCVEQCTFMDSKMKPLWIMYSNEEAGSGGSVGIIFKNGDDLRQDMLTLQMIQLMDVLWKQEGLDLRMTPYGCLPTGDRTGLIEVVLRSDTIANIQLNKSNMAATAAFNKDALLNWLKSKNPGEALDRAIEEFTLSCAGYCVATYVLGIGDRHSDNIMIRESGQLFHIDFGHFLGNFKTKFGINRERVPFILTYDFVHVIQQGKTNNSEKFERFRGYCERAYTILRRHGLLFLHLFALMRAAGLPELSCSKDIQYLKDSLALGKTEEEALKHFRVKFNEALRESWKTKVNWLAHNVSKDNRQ

[2] = test system: Rattus norvegicus; assay: Antiarthritic activity in Lewis rat model of Freund's incomplete adjuvant-induced arthritis assessed as inhibition of bone resorption at 0.3 to 3 mg/kg, po bid administered for 7 days at 12 hrs interval starting from day 10 to day 16 post-immunization by microscopic analysis relative to control; type: functional; set-up: scale not given: the % may be the effect or the level left; conditions: dose 0.3-3 mg/kg, time 7 day
Procedure, shortened: (§1)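 Female Lewis rats with established collagen-induced arthritis dosed orally twice daily for 7 days at 0.3, 1 and 3 mg/kg, starting day 10 after second collagen immunization. Joint histopathology scored for pannus formation, cartilage damage, bone resorption and periosteal bone formation; ED50 derived. n = 8/treatment group, n = 4 normal controls.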

[3] = molecular target: Phosphatidylinositol 4,5-bisphosphate 3-kinase catalytic subunit alpha isoform (Mus musculus, UniProt P42337); assay: Inhibition of PI3K p110alpha in mouse embryonic fibroblast cells assessed as reduction in PDGF-induced AKT phosphorylation at S473 residue preincubated for 2 hrs followed by PDGF stimulation and measured after 10 mins; set-up: species or system MEF
Procedure, shortened: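 MEFs grown overnight in DMEM/15% FBS, starved 2 h in 0.1% FBS, treated 2 h with compound at various concentrations, then stimulated with PDGF (10 ng/mL) 10 min at 37 °C. Lysates probed for total Akt and phospho-Akt S473 by capillary immunoassay; geometric mean, triplicate.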

[4] = Mutagenecity in Salmonella typhimurium by Ames test; type: toxicity; conditions: salmonella enterica subsp. enterica serovar typhimurium
[5] = AUC infinity in Lewis rat at 1 to 5 mg/kg, po administered as single dose; type: ADME, organism-based; conditions: in vivo, dose 1-5 mg/kg
Procedure, shortened: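 Female Lewis rats given a single oral dose of 1 or 5 mg/kg; plasma concentration–time profiles determined; mean ± SD, n = 3.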

[6] = MRT in rhesus monkey at 1 mg/kg, iv measured over 24 hrs by LC/MS/MS analysis; type: ADME, organism-based, Macaca mulatta; conditions: in vivo
Procedure, shortened: (§2)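 Intravenous 1 mg/kg and oral 5 mg/kg doses. Vehicle: 5% ethanol/55% PEG 400/40% water for rats and dogs; 5% ethanol/22% PEG 400/73% water for cynomolgus; 5% ethanol/25% PEG 400/70% water for rhesus. Half-life and MRT from iv; mean ± SD, n = 3 per route.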

[7] = Volume of distribution at steady state in Sprague-Dawley rat at 1 mg/kg, iv measured over 24 hrs by LC/MS/MS analysis; type: ADME, organism-based; conditions: in vivo, read-out: Vdss
Procedure, shortened: (§3)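 Single intravenous dose of 1 mg/kg. Vehicles: rats and dogs 5% ethanol/55% PEG 400/40% water; cynomolgus monkeys 5% ethanol/22% PEG 400/73% water; rhesus monkeys 5% ethanol/25% PEG 400/70% water. Plasma concentration–time data gave Vss and iv half-life. Reported as mean ± SD, n = 3.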

[8] = Volume of distribution at steady state in rhesus monkey at 1 mg/kg, iv measured over 24 hrs by LC/MS/MS analysis; type: ADME, organism-based, Macaca mulatta; conditions: in vivo, read-out: Vdss; procedure, shortened: as §3
[9] = Terminal half life in Sprague-Dawley rat at 1 mg/kg, iv measured over 24 hrs by LC/MS/MS analysis; type: ADME, organism-based; conditions: in vivo, read-out: beta t1/2 (converted); procedure, shortened: as §3
[10] = test system: Rattus norvegicus; assay: Antiarthritic activity in po dosed Lewis rat model of Freund's incomplete adjuvant-induced arthritis administered for 7 days at 12 hrs interval starting from day 10 to day 16 post-immunization by microscopic analysis; type: functional; conditions: 168 h, time 7 day; procedure, shortened: as §1
[11] = test system: Rattus norvegicus; assay: Antiarthritic activity in Lewis rat model of Freund's incomplete adjuvant-induced arthritis assessed as inhibition of pannus formation at 0.3 to 3 mg/kg, po bid administered for 7 days at 12 hrs interval starting from day 10 to day 16 post-immunization by microscopic analysis relative to control; type: functional; set-up: scale not given: the % may be the effect or the level left; conditions: dose 0.3-3 mg/kg, time 7 day; procedure, shortened: as §1
[12] = Clearance in rhesus monkey at 1 mg/kg, iv measured over 24 hrs by LC/MS/MS analysis; type: ADME, organism-based, Macaca mulatta; conditions: in vivo; procedure, shortened: as §2
[13] = In vivo inhibition of PI3Kdelta in Lewis rat model of Freund's incomplete adjuvant-induced arthritis at 1 mg/kg, po bid administered for 7 days at 12 hrs interval starting from day 10 to day 16 post-immunization relative to control; type: functional; conditions: 168 h, time 7 day
Procedure, shortened: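 CIA Lewis rats dosed orally twice daily for 7 days at 0.3, 1 or 3 mg/kg; blood/plasma drug levels taken on day 7, 12 h after final dose, and related to PI3Kδ inhibition at trough.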

[14] = Selectivity index, ratio of IC50 for inhibition of human full length PI3K p110gamma to IC50 for inhibition of human full length PI3K p110delta/p85alpha
[15] = molecular target: T1, Phosphatidylinositol 4,5-bisphosphate 3-kinase catalytic subunit delta isoform; assay: Inhibition of PI3Kdelta in human whole blood assessed as inhibition of BCR-induced B-cell activation
[16] = molecular target: PI3K p110 beta/p85 alpha (Homo sapiens, UniProt P42338); assay: Inhibition of recombinant human full-length N-terminal His-tagged PI3K p110beta/p85alpha using […] as substrate measured after 30 mins by TR-FRET assay; type: protein-complex assay
Sequence of PI3K p110 beta/p85 alpha (P27986 whole entry): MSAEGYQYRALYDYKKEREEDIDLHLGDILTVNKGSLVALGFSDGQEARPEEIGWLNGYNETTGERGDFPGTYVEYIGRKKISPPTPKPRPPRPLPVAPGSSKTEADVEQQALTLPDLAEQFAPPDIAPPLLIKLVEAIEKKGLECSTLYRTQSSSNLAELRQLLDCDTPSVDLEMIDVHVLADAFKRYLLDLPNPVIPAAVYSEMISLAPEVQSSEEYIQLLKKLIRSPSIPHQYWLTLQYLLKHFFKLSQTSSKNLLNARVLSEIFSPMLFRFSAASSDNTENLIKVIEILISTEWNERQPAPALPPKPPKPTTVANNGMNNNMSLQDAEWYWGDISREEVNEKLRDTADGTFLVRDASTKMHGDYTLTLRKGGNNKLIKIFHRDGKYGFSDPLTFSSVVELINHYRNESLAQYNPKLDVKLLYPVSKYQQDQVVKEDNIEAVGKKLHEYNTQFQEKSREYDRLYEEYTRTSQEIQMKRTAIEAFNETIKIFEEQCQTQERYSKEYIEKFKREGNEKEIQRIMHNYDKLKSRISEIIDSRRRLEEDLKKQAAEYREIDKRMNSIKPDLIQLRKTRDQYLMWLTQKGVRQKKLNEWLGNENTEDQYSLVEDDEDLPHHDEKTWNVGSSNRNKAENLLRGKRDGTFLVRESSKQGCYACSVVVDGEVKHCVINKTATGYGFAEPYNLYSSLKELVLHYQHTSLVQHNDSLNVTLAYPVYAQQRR
Sequence of PI3K p110 beta/p85 alpha (P42338 whole entry): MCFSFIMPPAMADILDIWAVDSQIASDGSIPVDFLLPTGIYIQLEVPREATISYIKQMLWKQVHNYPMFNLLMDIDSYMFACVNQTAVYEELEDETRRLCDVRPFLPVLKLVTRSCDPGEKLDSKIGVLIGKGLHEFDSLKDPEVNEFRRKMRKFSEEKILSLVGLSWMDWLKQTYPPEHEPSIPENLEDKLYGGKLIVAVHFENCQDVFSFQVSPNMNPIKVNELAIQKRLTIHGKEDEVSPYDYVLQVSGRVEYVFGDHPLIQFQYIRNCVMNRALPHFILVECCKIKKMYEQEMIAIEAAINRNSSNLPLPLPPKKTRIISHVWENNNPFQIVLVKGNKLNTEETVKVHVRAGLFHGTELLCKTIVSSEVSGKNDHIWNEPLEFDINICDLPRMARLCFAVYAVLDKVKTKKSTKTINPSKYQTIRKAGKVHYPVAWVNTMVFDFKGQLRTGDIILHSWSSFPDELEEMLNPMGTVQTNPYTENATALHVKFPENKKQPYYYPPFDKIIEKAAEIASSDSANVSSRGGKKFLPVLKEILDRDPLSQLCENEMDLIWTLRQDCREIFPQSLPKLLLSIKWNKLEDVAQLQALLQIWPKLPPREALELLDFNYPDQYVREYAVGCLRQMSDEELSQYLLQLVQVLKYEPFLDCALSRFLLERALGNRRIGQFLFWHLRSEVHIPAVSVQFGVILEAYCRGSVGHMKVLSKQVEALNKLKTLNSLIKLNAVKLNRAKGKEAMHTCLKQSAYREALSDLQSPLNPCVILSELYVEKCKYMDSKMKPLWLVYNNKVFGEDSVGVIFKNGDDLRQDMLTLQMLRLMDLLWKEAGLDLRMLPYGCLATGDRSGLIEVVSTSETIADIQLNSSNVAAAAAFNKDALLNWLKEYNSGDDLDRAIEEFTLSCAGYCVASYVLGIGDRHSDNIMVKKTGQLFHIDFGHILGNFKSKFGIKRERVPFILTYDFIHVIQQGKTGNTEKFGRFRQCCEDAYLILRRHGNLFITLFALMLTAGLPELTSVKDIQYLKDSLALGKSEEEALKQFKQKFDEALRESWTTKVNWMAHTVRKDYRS

Sequence of Phosphatidylinositol 4,5-bisphosphate 3-kinase catalytic subunit alpha isoform (P42337 whole entry, canonical isoform): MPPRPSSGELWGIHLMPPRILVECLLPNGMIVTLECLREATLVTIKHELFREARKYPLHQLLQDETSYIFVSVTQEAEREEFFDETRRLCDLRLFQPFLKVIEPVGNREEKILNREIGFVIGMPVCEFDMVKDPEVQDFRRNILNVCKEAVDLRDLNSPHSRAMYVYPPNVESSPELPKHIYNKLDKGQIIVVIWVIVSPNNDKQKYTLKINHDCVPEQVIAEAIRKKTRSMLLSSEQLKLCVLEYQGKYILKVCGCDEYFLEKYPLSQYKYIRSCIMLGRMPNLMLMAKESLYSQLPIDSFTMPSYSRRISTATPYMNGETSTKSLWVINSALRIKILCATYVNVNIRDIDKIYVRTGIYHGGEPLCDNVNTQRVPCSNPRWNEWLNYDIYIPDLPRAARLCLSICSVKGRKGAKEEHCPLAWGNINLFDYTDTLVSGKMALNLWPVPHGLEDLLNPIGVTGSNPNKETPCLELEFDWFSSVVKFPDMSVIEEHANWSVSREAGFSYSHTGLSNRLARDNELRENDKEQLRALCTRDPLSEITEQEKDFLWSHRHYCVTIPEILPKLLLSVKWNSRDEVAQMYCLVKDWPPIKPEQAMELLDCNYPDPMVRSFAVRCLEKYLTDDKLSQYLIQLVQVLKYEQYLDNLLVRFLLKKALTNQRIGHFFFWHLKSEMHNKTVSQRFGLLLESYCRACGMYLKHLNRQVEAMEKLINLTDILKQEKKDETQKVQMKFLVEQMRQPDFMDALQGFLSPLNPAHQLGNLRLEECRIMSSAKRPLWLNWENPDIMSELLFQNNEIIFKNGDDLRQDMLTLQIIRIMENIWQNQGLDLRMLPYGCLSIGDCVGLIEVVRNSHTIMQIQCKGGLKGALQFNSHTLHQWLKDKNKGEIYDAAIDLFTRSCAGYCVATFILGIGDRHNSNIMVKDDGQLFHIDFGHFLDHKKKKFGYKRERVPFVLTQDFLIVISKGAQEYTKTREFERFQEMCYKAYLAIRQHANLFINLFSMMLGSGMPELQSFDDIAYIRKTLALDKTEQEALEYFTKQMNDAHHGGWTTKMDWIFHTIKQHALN

N#Cc1c(N)nc(N)nc1N[C@H](c1nc2c(F)ccc(Cl)c2c(=O)n1-c1cccnc1)C1CC1 [GS-9901]
pEC50 [1]: 9.51 | Activity [2]: 50% | pEC50 [3]: 5.93 | Activity [4]: Non-Toxic | AUC(0-inf) [5]: 16 µM·h | MRT [6]: 2 h | Vd [7]: 0.83 L/kg | Vd [8]: 1.34 L/kg | half-life [9]: 2.04 h | ED50 [10]: 0.6 mg/kg | Activity [11]: 58% | clearance [12]: 11.7 mL/min/kg | inhibition in vivo at 1 mg/kg [13]: 80% | Ratio IC50 [14]: 190 | pEC50 [15]: 8.62 | pIC50 [16]: 7.00
